Reference: article PMC4608253 (Journal of chromatography. B, Analytical technologies in …, 2015)
Where two headings read alike, the source gives them in different places.

Legend:
[1] = format: physicochemical, mice; details: for Accuracy (RE, %) 25°C for 6 h / Accuracy (RE, %) Frozen for 30 days: stability in mice plasma/blood QC sample; for Accuracy (RE, %) Frozen for 30 days: −80°C; for Accuracy (RE, %) 4°C for 24 h: stability, extracted QC sample in auto-sampler
In short: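 Blank mouse blood spiked with analytes and vitamin C, then extracted with methanol containing daidzein internal standard (0.5 μM) by 1 min vortex. Spun at 20,000 × g for 15 min and dried under air. Three replicates per QC level were held unextracted at 25°C for 6 h, at −80°C for 30 days, or extracted in the 4°C autosampler for 24 h. Analysed by UPLC-MS/MS (C18, formic acid/acetonitrile, positive MRM); accuracy as RE.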

in vivo = format: in vivo, A/J mice; details: for detected in the blood: mice, oral XCHT extract 0.5 g/kg; for concentration in the PK study: A/J mice, oral XCHT 500 mg/kg
[2] = male, A/J, mouse, whole blood, po, 0.5 g/kg
[3] = male, A/J, mouse, whole blood, po, 500 mg/kg
[4] = male A/J mouse, oral XCHT extract 500 mg/kg, blood, mean±SD, n=6

Row | SMILES | Accuracy (RE, %) 25°C for 6 h ([1]; spiked concentration 0.049) [%] | Accuracy (RE, %) 25°C for 6 h ([1]; spiked concentration 6.25) [%] | Accuracy (RE, %) 25°C for 6 h ([1]; spiked concentration 50) [%] | Accuracy (RE, %) Frozen for 30 days ([1]; spiked concentration 0.049) [%] | Accuracy (RE, %) Frozen for 30 days ([1]; spiked concentration 6.25) [%] | Accuracy (RE, %) Frozen for 30 days ([1]; spiked concentration 50) [%] | Accuracy (RE, %) 4°C for 24 h ([1]; spiked concentration 0.049) [%] | Accuracy (RE, %) 4°C for 24 h ([1]; spiked concentration 6.25) [%] | Accuracy (RE, %) 4°C for 24 h ([1]; spiked concentration 50) [%] | AUC(0-inf) (in vivo; [3]) [µM·h] | AUC(0-t) (in vivo; [3]) [µM·h] | Cmax (in vivo; [3]) [nM] | half-life (in vivo; [3]) [h] | detected in the blood (in vivo) | Accuracy (RE, %) 25°C for 6 h ([1]; spiked concentration 62.5) [%] | Accuracy (RE, %) 25°C for 6 h ([1]; spiked concentration 500) [%] | Accuracy (RE, %) Frozen for 30 days ([1]; spiked concentration 62.5) [%] | Accuracy (RE, %) Frozen for 30 days ([1]; spiked concentration 500) [%] | Accuracy (RE, %) 4°C for 24 h ([1]; spiked concentration 62.5) [%] | Accuracy (RE, %) 4°C for 24 h ([1]; spiked concentration 500) [%] | other results
1 | C[C@@H]1O[C@@H](OC[C@H]2O[C@@H](Oc3c(-c4ccc(O)c(O)c4)oc4cc(O)cc(O)c4c3=O)[C@H](O)[C@@H](O)[C@@H]2O)[C@H](O)[C@H](O)[C@H]1O [rutin] | 13.2 | 3.1 | 6.3 | 8.3 | 8.5 | 7.9 | 9.3 | 12.7 | 12.1 | – | – | – | – | – | – | – | – | – | – | – | –
2 | O=c1cc(-c2ccccc2)oc2cc(O)c(O)c(O)c12 [Baicalein, baicalein] | – | – | – | – | – | – | – | – | – | 0.119 ± 0.0338 | 0.0854 ± 0.026 | 32.7 ± 15 | 6.85 ± 4.32 | detected | 9.9 | 0.7 | −14.5 | 9 | −14 | 13.1 | Tmax (in vivo; [2]): 0.083 h; Tmax (in vivo; [3]): 0.083 h; Accuracy (RE, %) 25°C for 6 h ([1]; spiked concentration 3.9): 10.3%; Accuracy (RE, %) Frozen for 30 days ([1]; spiked concentration 3.9): −11.4%; Accuracy (RE, %) 4°C for 24 h ([1]; spiked concentration 3.9): 12.3%
3 | CC(C)=CCC[C@](C)(O)[C@H]1CC[C@]2(C)[C@@H]1[C@H](O)C[C@@H]1[C@@]3(C)CC[C@H](O[C@@H]4O[C@H](CO)[C@@H](O)[C@H](O)[C@H]4O[C@@H]4O[C@H](CO)[C@@H](O)[C@H](O)[C@H]4O)C(C)(C)[C@@H]3CC[C@]12C [Rg3, ginsenoside Rg3] | – | 9.2 | – | – | 8.0 | – | – | 8.64 | – | – | – | – | – | – | – | −4.3 | – | 0.4 | – | 0.4 | concentration in the PK study (in vivo; blood, time 5 min): 1.33±0.48; concentration in the PK study (in vivo; blood, time 30 min): 3.74±3.73; concentration in the PK study (in vivo; blood, time 360 min): 1.61±0.53; Accuracy (RE, %) 25°C for 6 h ([1]; spiked concentration 0.488): 9.2%; Accuracy (RE, %) Frozen for 30 days ([1]; spiked concentration 0.488): 8.0%; Accuracy (RE, %) 4°C for 24 h ([1]; spiked concentration 0.488): 1.57%
4 | O=C(O)[C@H]1O[C@@H](Oc2cc3oc(-c4ccccc4)cc(=O)c3c(O)c2O)[C@H](O)[C@@H](O)[C@@H]1O [Baicalin, baicalin] | – | – | – | – | – | – | – | – | – | 9.71 ± 0.709 | 8.96 ± 2.08 | 787 ± 123 | 3.11 ± 0.95 | detected | −5.3 | 1.1 | 14.1 | 4.9 | 14.8 | 5.2 | Tmax (in vivo; [2]): 2.13 ± 1.18 h; Tmax (in vivo; [3]): 2.57 h; Accuracy (RE, %) 25°C for 6 h ([1]; spiked concentration 3.9): −5.7%; Accuracy (RE, %) Frozen for 30 days ([1]; spiked concentration 3.9): 6.7%; Accuracy (RE, %) 4°C for 24 h ([1]; spiked concentration 3.9): 3.8%
5 | C[C@H]1O[C@@H](O[C@H]2CC[C@@]3(C)[C@@H](CC[C@]4(C)[C@@H]3C=C[C@]35OC[C@@]6(CCC(C)(C)C[C@H]63)[C@H](O)C[C@]54C)[C@]2(C)CO)[C@H](O)[C@@H](O[C@@H]2O[C@H](CO)[C@@H](O)[C@H](O)[C@H]2O)[C@H]1O [SSd, saikosaponin d] | 6.8 | −13.0 | 2.4 | 8.7 | 12.5 | 15.0 | −19 | 13.1 | 14.5 | – | – | – | – | detected | – | – | – | – | – | – | AUC0-∞ (in vivo; [4]): 0.02584 ± 0.0185 µM·h; AUC(0-t) (in vivo; [4]): 0.02584 ± 0.0185 µM·h; Cmax (in vivo; [4]): 3.42 ± 0.74 nM; t1/2 (in vivo; [4]): 12.18 ± 5.32 h; Tmax (in vivo; male A/J mouse, oral XCHT extract 500 mg/kg, blood, median (min~max), n=6): 0.50 (0.125~0.5) h
6 | O=C1C[C@@H](c2ccc(O[C@@H]3O[C@H](CO)[C@@H](O)[C@H](O)[C@H]3O)cc2)Oc2cc(O)ccc21 [Liquiritin] | – | – | – | – | – | – | – | – | – | 0.137 ± 0.0417 | 0.137 ± 0.0417 | 48.7 ± 38.2 | 9.33 ± 3.42 | detected | 5.5 | 12.7 | 13.8 | 10.9 | 15 | 12.8 | Accuracy (RE, %) 25°C for 6 h ([1]; spiked concentration 0.488): 7.3%; Accuracy (RE, %) Frozen for 30 days ([1]; spiked concentration 0.488): 13.9%; Accuracy (RE, %) 4°C for 24 h ([1]; spiked concentration 0.488): 14.4%
